# Compound activity: PubChem, several laboratories
# Rows were chosen to be rich in hits. Some 6.7% of all compounds tested hit in one or more screens of this group.
# Beta apoptosis: blocks beta cell apoptosis. protection from apoptosis, % (concentration not given with the values). INS-1E cytokine-induced death, ATP luminescence, 48 h; percent of positive-control rescue, neutral wells zero. 0.8% of 300,000 active;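 active means Every replicate reaches about 75%, or at least half do and their mean reaches it too, limit read from the data; inconclusive means At least half of replicates reach the limit but their mean does not; inactive means Under half of replicates reach the limit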;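 further: 0% = cytokine-treated negative control wells and 100% = positive control rescue; higher means more ATP so stronger rescue from cytokine killing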
# CHOP inh: inhibitors of CHOP induction in ER stress response; CHO-K1 CHOP-promoter luciferase, tunicamycin-induced, 15-18 h; 3.8% of 220,000 active; AID 2732; inhibition, % at 10 µM;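 active means compounds that reduced the stress-induced luciferase reporter signal by more than about 70% of percent inhibition, limit read from the data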;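 further: 0% = tunicamycin plus vehicle and 100% = wells without tunicamycin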
# T cruzi repl: T. cruzi replication inhibition; T. cruzi beta-gal in NIH3T3, luminescence, 90 h; inhibition, % (concentration not given with the values); 1.4% of 300,000 active; AID 1885;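 active means mean inhibition across valid replicates above about 55%, limit read from the data; inconclusive means mean below that limit but half or more replicates reach it; inactive means mean below it, under half of replicates reach it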;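 further: signal also drops with host cell toxicity which is not excluded here; 0% = plate median of DMSO wells and 100% = zero luminescence signal; higher percent means less beta-gal luminescence so fewer parasites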
#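 Test system: β-gal T. cruzi (Tulahuen C4) inside NIH/3T3 cells / Quantity: 5,000 cells/well / Measured by: luminescence from GalScreen with 0.05% NP40, read after 60 min / Medium: DMEM plus 2% FBS / Measure: parasite load inhibition, % / Reagent: Tulahuen C4 trypomastigotes, 5000/well / Schedule: co-culture of at least 90 h after 3 h attachment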
# PREPL inhibitor: inhibits the human prolyl oligopeptidase-like enzyme | Q4J6C6 | 0.68% of 320,000 active | AID 2751 | inhibition, % at 5.96 µM | recombinant PREPL, fluorescence polarization activity-based probe; in the data active means inhibition above about 43%;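 further: 0% = enzyme with DMSO and 100% = wells lacking enzyme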
# Target sequence (Q4J6C6 whole entry, looked up): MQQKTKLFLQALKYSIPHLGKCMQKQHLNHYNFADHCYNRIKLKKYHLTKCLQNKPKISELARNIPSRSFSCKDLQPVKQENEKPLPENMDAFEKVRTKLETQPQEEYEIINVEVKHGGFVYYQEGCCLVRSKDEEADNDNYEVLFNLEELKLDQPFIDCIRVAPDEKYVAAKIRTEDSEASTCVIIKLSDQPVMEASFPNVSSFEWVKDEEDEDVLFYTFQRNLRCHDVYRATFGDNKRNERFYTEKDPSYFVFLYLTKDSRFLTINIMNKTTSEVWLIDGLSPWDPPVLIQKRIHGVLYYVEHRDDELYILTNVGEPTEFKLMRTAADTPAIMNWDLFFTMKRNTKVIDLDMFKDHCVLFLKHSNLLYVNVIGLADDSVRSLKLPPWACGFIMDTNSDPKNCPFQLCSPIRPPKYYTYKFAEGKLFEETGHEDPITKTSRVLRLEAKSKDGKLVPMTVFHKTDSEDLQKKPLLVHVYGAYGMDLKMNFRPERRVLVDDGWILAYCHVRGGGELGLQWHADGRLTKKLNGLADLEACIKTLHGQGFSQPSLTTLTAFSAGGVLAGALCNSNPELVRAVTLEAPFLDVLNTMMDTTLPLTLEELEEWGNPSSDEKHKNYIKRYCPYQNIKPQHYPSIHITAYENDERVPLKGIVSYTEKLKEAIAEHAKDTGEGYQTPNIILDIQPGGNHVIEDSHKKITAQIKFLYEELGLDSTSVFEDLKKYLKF
# NR3A LBD binder: modulates the human NR3A ligand-binding domain; NR3A LBD differential scanning fluorimetry, Tm shift; 0% = protein alone, 100% = glycine-bound protein; 2.5% of 340,000 active; Tm shift relative to glycine control, % at 25 µM;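 active means melting temperature shift of at least 10% of the positive control shift, at one fixed dose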
# CSC inhib: cancer stem cell inhibition | cancer stem cell-like cells viability, luminescence | inhibition, % at 7.5 µM | 1.1% of 300,000 active | AID 2717; in the data active means inhibition above about 75%; inconclusive means no clear call, values can overlap the other calls; tested in HMLE shEcad cells
# An asterisk follows results filed as active; u = inconclusive; x = no result shown.
SMILES,Beta apoptosis,CHOP inh,T cruzi repl,PREPL inhibitor,NR3A LBD binder,CSC inhib
COc1ccc2cc3c(N)nn(C(=O)c4ccc(F)cc4)c3nc2c1,-27.7,66.6,3.3,-8.4,-0.9,-8.2
Cc1ccc(NC(=O)c2nc(S(=O)(=O)Cc3ccccc3)ncc2Cl)cc1,109.1*,x,-7.3,-21.3,0.5,103.9*
CN(C)CCCNc1oc(-c2ccccc2Cl)nc1S(=O)(=O)c1ccc(F)cc1,x,x,62.1*,-7.7,-0.8,5.4
CSc1nc(N)nc(SCC(=O)Nc2cccc(F)c2)c1C#N,-4.6,56.0,5.1,-10.8,26.3*,15.7
CCOc1cc(/C=C/c2ccc3cccc([N+](=O)[O-])c3n2)cc(Cl)c1O,18.3,39.6,35.0,21.4,5.6,58.7
CCOc1ccc(CCNC(=O)C2CCCN(c3nnc(-n4cccc4)s3)C2)cc1OCC (centres undefined),-4.1,60.1,12.7,5.1,39.2*,-2.9
O=C1CC2(CCCCC2)CC(=O)N1CCc1ccccc1,x,x,x,x,4.0,x
OC1CCN(c2cc(-c3ccccc3)nc3cc(-c4ccc(F)cc4)nn23)CC1,8.9,52.4,38.4,19.0,-29.9,88.3*
Cc1ccc(N2CCN(C(=O)CNS(=O)(=O)c3ccc(Br)s3)CC2C)cc1 (centres undefined),-0.5,72.5*,14.7,-14.7,-1.1,-3.4
COc1ccc(OC)c2sc(N(CCCN(C)C)C(=O)CCS(=O)(=O)c3ccccc3)nc12,x,x,59.4*,39.6,1.8,56.7
CCCC(O)(c1ccc(Cl)cc1)C(CN1CCOCC1)c1ccccc1 (centres undefined),x,90.0*,-31.6,18.6,2.9,x
Cc1ccc(-c2cc(-c3ccccc3Cl)c(C#N)c(N)n2)o1,-0.9,58.9,30.0,17.9,-5.5,-0.5
Cc1cccc(N(Cc2ccccc2)C(=O)c2cc(S(=O)(=O)N3CCOCC3)ccc2Cl)c1,6.2,x,16.5,6.3,-1.8,-2.0
NC(=S)N/N=C/c1ccc(-c2cc(Cl)ccc2Cl)o1,10.1,-12.4,67.3*,5.0,-26.4,27.9
CCN(CC)CCN(C(=O)c1ccc(S(=O)(=O)N(CC)c2ccccc2)cc1)c1nc2c(OC)ccc(OC)c2s1,-8.2,x,11.5,13.5,11.9*,-4.8
C[C@@H]1CC[C@]2(C(=O)O)CC[C@]3(C)C(=CCC4[C@@]5(C)CC[C@H](O)[C@@](C)(C(=O)O)C5CC[C@]43C)C2[C@]1(C)O (some centres undefined),-9.1,x,x,26.5,8.7,-14.0
CCCc1c(C(=O)N/N=C/C(C)=C/c2ccccc2)nnn1-c1nonc1N,13.5,x,15.7,8.5,33.5*,2.9
O=[N+]([O-])c1cc(-c2n[nH]c(-c3ccccc3)n2)cc([N+](=O)[O-])c1,3.7,94.0*,71.6*,9.5,26.9*,1.8
CC(C)=CCC[C@](C)(O[C@@H]1O[C@H](CO[C@@H]2O[C@H](CO)[C@@H](O)[C@H](O)[C@H]2O)[C@@H](O)[C@H](O)[C@H]1O)C1CC[C@]2(C)C1C(=O)CC1[C@@]3(C)CC[C@H](O[C@H]4O[C@@H](CO)[C@H](O)[C@@H](O)[C@@H]4O)C(C)(C)C3CC[C@]12C (some centres undefined),2.8,x,x,-0.4,-3.1,-13.0
COc1ccc(CN2CCC(n3nccc3NC(=O)c3cccc(F)c3)CC2)cc1O,-6.4,x,-7.0,2.2,1.9,-4.1
CC(C)(C)c1ccc(NC(=O)COC(=O)C2(C)CC2(Cl)Cl)cc1 (centres undefined),-3.8,70.2*,29.0,9.9,-17.1,10.8
O=C(Oc1ccc(-c2csnn2)cc1)C1CC1,-6.9,20.1,-7.4,-0.5,-1.0,-16.3
Cc1cccc(OCC(=O)N/N=C/CC(C)c2ccccc2)c1C (centres undefined),-7.4,77.5*,-8.2,10.0,-6.1,-12.3
CC(C)(C)NC(=O)NC(=O)COC(=O)c1ccc(OC(F)(F)F)cc1,-2.6,81.0*,-9.6,27.2,2.0,6.1
COC(=O)[C@H](CC(C)C)N(Cc1ccccc1)S(=O)(=O)N(Cc1ccccc1)[C@@H](CC(C)C)C(=O)OC,121.4*,x,x,9.5,-9.9,13.1
SMILES,Beta apoptosis,CHOP inh,T cruzi repl,PREPL inhibitor,NR3A LBD binder,CSC inhib
CCCSc1nc(N2CCOCC2)c2c(c1C#N)CCCC2,5.8,46.3,29.7,5.0,18.7*,x
Cc1ccc2nc(-c3ccc(NS(C)(=O)=O)cc3)cc(-c3ccccc3)c2c1,-0.9,78.4*,x,-4.7,7.1,56.3
Cc1ccc(OCC(O)CN2C(=O)NC(C)(C)C2=O)cc1 (centres undefined),-4.3,14.4,-7.6,11.1,3.9,-5.7
C/C(=N\Nc1nc2ccccc2[nH]1)c1ccc2c(c1)OCCO2,19.0,5.7,56.7*,18.4,-1.7,6.3
O=C(N/N=C/c1ccc[nH]1)c1cc2ccccc2cc1O,7.1,x,-11.3,20.4,11.2*,x
CC(C)C[C@H]1CN=C(Nc2ccccc2)N1CC1CCC(C(C)(C)C)CC1 (some centres undefined),110.7*,x,x,24.7,-11.5,78.6*
Cc1ccccc1C(=O)N/N=C/c1cccc2ccccc12,-1.1,x,7.3,0.2,-2.7,4.5
COC(=O)C1CC(=O)N(c2ccc(OCc3ccccc3Cl)cc2)C1 (centres undefined),-4.3,x,7.7,31.4,-5.2,-7.4
O=C(CC1SC(N2CCCCC2)=NC1=O)Nc1cccc(C(=O)Nc2ncccc2O)c1 (centres undefined),2.4,x,2.0,-0.9,-0.4,x
CC(C)c1ccc(NC(=O)c2cc3c(=O)n(C)c4ccccc4c3n2C)cc1,12.7,-6.0,60.3*,-14.6,2.4,75.8*
C(=N\Nc1nc(Nc2ccccc2)nc(Nc2ccccc2)n1)/c1ccncc1,-5.1,32.0,4.8,22.2,1.4,15.4
COc1cc(C(=O)N/N=C/c2ccc(OC(=O)c3ccccc3Cl)cc2)ccc1O,-3.3,x,-22.7,20.0,26.3*,-0.7
CC[C@]12c3[nH]c4ccc(OC)cc4c3CCN1C(=O)C(CC(=O)NCCCN(C)C)C[C@@H]2C(=O)N1CCN(C(=O)c2ccco2)CC1 (some centres undefined),x,x,x,x,-1.1,x
COCCn1c(SCC(=O)Nc2cc(C)on2)nnc1-c1ccccc1,-4.9,x,-11.2,0.4,-0.1,5.0
CC/C(=N\Nc1ccc([N+](=O)[O-])cc1)c1ccccc1,16.4,75.3*,35.8,-6.2,-1.5,39.9
Cc1cc(S(=O)(=O)Nc2ccc(C(=O)NCC(c3ccccc3)N(C)C)cc2)ccc1F (centres undefined),-6.0,x,19.6,6.5,0.7,-8.7
COc1ccccc1/C=N/NC(=O)Cn1cnc([N+](=O)[O-])n1,-5.2,2.0,-12.8,5.1,-3.3,-15.5
C=C1[C@@H](O)[C@@H]2O[C@]3(CC[C@H](/C=C/[C@@H](C)[C@@H]4CC(C)=CC5(O[C@H](C[C@@](C)(O)C(=O)OC)CC[C@H]5O)O4)O3)CC[C@H]2O[C@@H]1[C@@H](O)C[C@H](C)[C@H]1OC2(CCCCO2)CC[C@H]1C (some centres undefined),108.1*,x,x,0.0,0.3,77.4*
O=C(CCl)N1N=C(c2cccs2)CC1c1ccco1 (centres undefined),-38.1,105.6*,83.0*,-1.4,-0.3,56.4
COc1ccc2sc(N(CCCN(C)C)C(=O)c3ccc(S(=O)(=O)N4CCc5ccccc5C4)cc3)nc2c1,x,x,57.2*,-11.6,0.8,91.2*
O=C(Nc1cccc(Cl)c1)OCc1cn(-c2ccc(Cl)cc2)nn1,2.9,63.0,1.5,-23.5,-2.5,-7.3
CCOC(=O)C(=O)NNc1ccc(F)cc1,3.9,-14.6,44.7,-2.9,5.2,101.5*
O=C(N/N=C/c1cccc([N+](=O)[O-])c1)c1cc2ccccc2o1,13.2,95.2*,3.7,-0.1,13.2*,-12.1
